Measured values reported in ChEMBL document CHEMBL4265973, “Broad-spectrum antibacterial amphiphilic aminoglycosides: A new focus on the structure of the lipophilic groups extends the series of active dialkyl neamines” (Eur J Med Chem, 2018).
Converted amounts (≈) assume the structure as drawn.

Assays:
[1] = system: Klebsiella pneumoniae; test: Antibacterial activity against Klebsiella pneumoniae 700603 by microdilution assay; assay type: functional
In short: (§1)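 Broth microdilution per CLSI recommendations, using a fresh culture in cation-adjusted Mueller-Hinton broth (CA-MHB) and a starting inoculum of 10^6 cells; the MIC is the value read.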

[2] = system: Staphylococcus aureus; test: Antibacterial activity against Staphylococcus aureus SA-1 expressing NorA pump by microdilution assay
[3] = Cytotoxicity against mouse J774 cells assessed as cell viability at 10 uM after 24 hrs by MTT assay relative to control; assay type: cell-based; details: J774 cells, read-out: Activity
In short: (§2)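 Murine J774 macrophages are exposed for 24 h to compound at 10 or 30 µM, then given 0.2 mg/mL MTT for 1 h. The reaction is stopped with DMSO and OD read at 570 nm; viability is metabolic activity as % of control. The number of independent experiments is given per value.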

[4] = system: Staphylococcus aureus; test: Antibacterial activity against Staphylococcus aureus ATCC 25923 by microdilution assay; assay type: functional
In short: (§3)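 Broth microdilution MIC per CLSI recommendations, fresh culture in cation-adjusted Mueller-Hinton broth, starting inoculum 10^6 cells.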

[5] = system: Acinetobacter lwoffii; test: Antibacterial activity against Acinetobacter lwoffii ATCC 17925 by microdilution assay; assay type: functional; in short: as §1
[6] = system: Escherichia coli; test: microbe, parasite or virus in culture; details: ATCC 25922
[7] = Cytotoxicity against mouse J774 cells assessed as cell viability at 30 uM after 24 hrs by MTT assay relative to control; assay type: cell-based; details: J774 cells, read-out: Activity; in short: as §2
[8] = system: Escherichia coli; test: Antibacterial activity against Escherichia coli L8058.1 harboring ANT2'-1A by microdilution assay; assay type: functional; in short: as §3
[9] = system: Staphylococcus aureus; test: Antibacterial activity against methicillin-resistant Staphylococcus aureus ATCC 33592 by microdilution assay; assay type: functional; in short: as §3
[10] = system: Pseudomonas aeruginosa; test: Antibacterial activity against Pseudomonas aeruginosa PA406 harboring triABC deletion mutant by microdilution assay; assay type: functional; in short: as §3
[11] = system: Pseudomonas aeruginosa; test: Antibacterial activity against Pseudomonas aeruginosa FO3 harboring AAC6'-2A by microdilution assay; assay type: functional; in short: as §3
[12] = system: Pseudomonas aeruginosa; test: Antibacterial activity against Pseudomonas aeruginosa ATCC 27853 by microdilution assay; assay type: functional; in short: as §1
[13] = system: Pseudomonas aeruginosa; test: Antibacterial activity against Pseudomonas aeruginosa PA22 harboring surexp MexXY by microdilution assay; assay type: functional; in short: as §3
[14] = system: Acinetobacter lwoffii; test: Antibacterial activity against Acinetobacter lwoffii AI.88-483 harboring APH3'-6A by microdilution assay; assay type: functional; in short: as §3
[15] = system: Escherichia coli; test: Antibacterial activity against Escherichia coli PAZ505H8101 harboring AAC6'-1B by microdilution assay; assay type: functional; in short: as §3

## CCCCCCCCCCCO[C@@H]1[C@@H](N)[C@@H](O[C@H]2[C@H](O)[C@@H](OCCCCCCCCCCC)[C@H](N)C[C@@H]2N)O[C@H](CN)[C@H]1O
[1]
  MIC: 32 µg/mL (≈ 50.7 µM)
[2]
  MIC: 8 µg/mL (≈ 12.7 µM)
[3]
  viability at 24 h, 10 µM: 81.7%
[4]
  MIC: 8 µg/mL (≈ 12.7 µM)
[5]
  MIC: 32 µg/mL (≈ 50.7 µM)
[6]
  MIC: 4 µg/mL (≈ 6.34 µM)
[7]
  viability at 24 h, 30 µM: 14.1%
[8]
  MIC: 16 µg/mL (≈ 25.4 µM)
[9]
  MIC: 64 µg/mL (≈ 101 µM)
[10]
  MIC: 16 µg/mL (≈ 25.4 µM)
[11]
  MIC: 16 µg/mL (≈ 25.4 µM)
[12]
  MIC: 16 µg/mL (≈ 25.4 µM)
[13]
  MIC: 16 µg/mL (≈ 25.4 µM)
[14]
  MIC: 32 µg/mL (≈ 50.7 µM)
[15]
  MIC: 16 µg/mL (≈ 25.4 µM)

## CCCCCCCO[C@@H]1[C@@H](N)[C@@H](O[C@H]2[C@H](O)[C@@H](OCCCCCCC)[C@H](N)C[C@@H]2N)O[C@H](CN)[C@H]1O
[1]
  MIC: 64 µg/mL (≈ 123 µM)
[2]
  MIC: 8 µg/mL (≈ 15.4 µM)
[3]
  viability at 24 h, 10 µM: 96.3%
[4]
  MIC: 8 µg/mL (≈ 15.4 µM)
[5]
  MIC: 32 µg/mL (≈ 61.7 µM)
[6]
  MIC: 32 µg/mL (≈ 61.7 µM)
[7]
  viability at 24 h, 30 µM: 79.9%
[8]
  MIC: 32 µg/mL (≈ 61.7 µM)
[9]
  MIC: 8 µg/mL (≈ 15.4 µM)
[10]
  MIC: 4 µg/mL (≈ 7.71 µM)
[11]
  MIC: 8 µg/mL (≈ 15.4 µM)
[12]
  MIC: 32 µg/mL (≈ 61.7 µM)
[13]
  MIC: 16 µg/mL (≈ 30.8 µM)
[14]
  MIC: > 128 µg/mL
[15]
  MIC: 16 µg/mL (≈ 30.8 µM)

## CCCCCCCCCCCO[C@@H]1[C@@H](O)[C@H](O[C@H]2O[C@H](CN)[C@@H](O)[C@H](O)[C@H]2N)[C@@H](N)C[C@H]1N
[1]
  MIC: > 128 µg/mL
[2]
  MIC: 8 µg/mL (≈ 16.8 µM)
[3]
  viability at 24 h, 10 µM: 74.7%
[4]
  MIC: 32 µg/mL (≈ 67.1 µM)
[5]
  MIC: 64 µg/mL (≈ 134 µM)
[6]
  MIC: > 128 µg/mL
[7]
  viability at 24 h, 30 µM: 83.4%
[8]
  MIC: > 128 µg/mL
[9]
  MIC: 8 µg/mL (≈ 16.8 µM)
[10]
  MIC: 16 µg/mL (≈ 33.6 µM)
[11]
  MIC: > 128 µg/mL
[12]
  MIC: > 128 µg/mL
[13]
  MIC: > 128 µg/mL
[14]
  MIC: > 128 µg/mL
[15]
  MIC: > 128 µg/mL

## NCC[C@H](O)C(=O)N[C@@H]1C[C@H](N)[C@@H](O[C@H]2O[C@H](CN)[C@@H](O)[C@H](O)[C@H]2O)[C@H](O)[C@H]1O[C@H]1O[C@H](CO)[C@@H](O)[C@H](N)[C@H]1O [AMIKACIN]
[1]
  MIC: 1 µg/mL (≈ 1.71 µM)
[2]
  MIC: 2 µg/mL (≈ 3.42 µM)
[4]
  MIC: 4 µg/mL (≈ 6.83 µM)
[5]
  MIC: < 0.25 µg/mL
[6]
  MIC: 4 µg/mL (≈ 6.83 µM)
[8]
  MIC: 8 µg/mL (≈ 13.7 µM)
[9]
  MIC: 8 to 16 µg/mL (≈ 13.7 to 27.3 µM)
[10]
  MIC: 1 µg/mL (≈ 1.71 µM)
[11]
  MIC: 8 µg/mL (≈ 13.7 µM)
[12]
  MIC: 2 to 4 µg/mL (≈ 3.42 to 6.83 µM)
[13]
  MIC: 8 µg/mL (≈ 13.7 µM)
[14]
  MIC: 128 µg/mL (≈ 219 µM)
[15]
  MIC: 64 µg/mL (≈ 109 µM)

## CCCCCCCCCCCO[C@@H]1[C@@H](O)[C@H](O[C@H]2O[C@H](CN)[C@@H](O)[C@H](OCCCCCCC)[C@H]2N)[C@@H](N)C[C@H]1N
[1]
  MIC: 8 µg/mL (≈ 13.9 µM)
[2]
  MIC: 1 µg/mL (≈ 1.74 µM)
[3]
  viability at 24 h, 10 µM: 82.9%
[4]
  MIC: 1 µg/mL (≈ 1.74 µM)
[5]
  MIC: 2 µg/mL (≈ 3.48 µM)
[6]
  MIC: 16 µg/mL (≈ 27.8 µM)
[7]
  viability at 24 h, 30 µM: 38.8%
[8]
  MIC: 4 µg/mL (≈ 6.96 µM)
[9]
  MIC: 1 µg/mL (≈ 1.74 µM)
[10]
  MIC: 2 µg/mL (≈ 3.48 µM)
[11]
  MIC: 4 µg/mL (≈ 6.96 µM)
[12]
  MIC: 2 µg/mL (≈ 3.48 µM)
[13]
  MIC: 4 µg/mL (≈ 6.96 µM)
[14]
  MIC: > 128 µg/mL
[15]
  MIC: 4 µg/mL (≈ 6.96 µM)

## NC[C@H]1O[C@H](O[C@H]2[C@H](O)[C@@H](O[C@H]3O[C@H](CO)[C@@H](O)[C@H](N)[C@H]3O)[C@H](N)C[C@@H]2N)[C@H](N)C[C@@H]1O [TOBRAMYCIN]
[1]
  MIC: 4 to 8 µg/mL (≈ 8.56 to 17.1 µM)
[2]
  MIC: 0.5 µg/mL (≈ 1.07 µM)
[4]
  MIC: 0.25 to 0.5 µg/mL (≈ 0.535 to 1.07 µM)
[5]
  MIC: < 0.25 µg/mL
[6]
  MIC: 1 µg/mL (≈ 2.14 µM)
[8]
  MIC: 64 µg/mL (≈ 137 µM)
[9]
  MIC: 64 µg/mL (≈ 137 µM)
[10]
  MIC: < 0.25 µg/mL
[11]
  MIC: 128 µg/mL (≈ 274 µM)
[12]
  MIC: < 0.25 µg/mL
[13]
  MIC: 0.5 µg/mL (≈ 1.07 µM)
[14]
  MIC: 0.5 to 1 µg/mL (≈ 1.07 to 2.14 µM)
[15]
  MIC: 32 µg/mL (≈ 68.4 µM)

## CCCCCCCCCCCO[C@@H]1[C@@H](N)[C@@H](O[C@H]2[C@H](O)[C@@H](OCCCCCCC)[C@H](N)C[C@@H]2N)O[C@H](CN)[C@H]1O
[1]
  MIC: 4 µg/mL (≈ 6.96 µM)
[2]
  MIC: 32 µg/mL (≈ 55.7 µM)
[3]
  viability at 24 h, 10 µM: 88.4%
[4]
  MIC: 1 µg/mL (≈ 1.74 µM)
[5]
  MIC: 2 µg/mL (≈ 3.48 µM)
[6]
  MIC: 2 µg/mL (≈ 3.48 µM)
[7]
  viability at 24 h, 30 µM: 39.1%
[8]
  MIC: 4 µg/mL (≈ 6.96 µM)
[9]
  MIC: 1 µg/mL (≈ 1.74 µM)
[10]
  MIC: 2 µg/mL (≈ 3.48 µM)
[11]
  MIC: 4 µg/mL (≈ 6.96 µM)
[12]
  MIC: 2 µg/mL (≈ 3.48 µM)
[13]
  MIC: 4 µg/mL (≈ 6.96 µM)
[14]
  MIC: > 128 µg/mL
[15]
  MIC: 2 µg/mL (≈ 3.48 µM)

## NC[C@H]1O[C@H](O[C@H]2[C@H](O)[C@@H](OCCCCc3ccc4ccccc4c3)[C@H](N)C[C@@H]2N)[C@H](N)[C@@H](OCCCCc2ccc3ccccc3c2)[C@@H]1O
[1]
  MIC: 32 µg/mL (≈ 46.6 µM)
[2]
  MIC: 2 to 4 µg/mL (≈ 2.91 to 5.82 µM)
[4]
  MIC: 2 µg/mL (≈ 2.91 µM)
[5]
  MIC: 2 µg/mL (≈ 2.91 µM)
[6]
  MIC: 8 µg/mL (≈ 11.6 µM)
[8]
  MIC: 8 µg/mL (≈ 11.6 µM)
[9]
  MIC: 2 µg/mL (≈ 2.91 µM)
[10]
  MIC: 8 µg/mL (≈ 11.6 µM)
[11]
  MIC: 8 µg/mL (≈ 11.6 µM)
[12]
  MIC: 4 µg/mL (≈ 5.82 µM)
[13]
  MIC: 8 µg/mL (≈ 11.6 µM)
[14]
  MIC: > 128 µg/mL
[15]
  MIC: 4 µg/mL (≈ 5.82 µM)

## CCCCCCCCCCCO[C@@H]1[C@@H](N)[C@@H](O[C@H]2[C@H](O)[C@@H](O)[C@H](N)C[C@@H]2N)O[C@H](CN)[C@H]1O
[1]
  MIC: > 128 µg/mL
[2]
  MIC: 16 µg/mL (≈ 33.6 µM)
[3]
  viability at 24 h, 10 µM: 81.8%
[4]
  MIC: 16 µg/mL (≈ 33.6 µM)
[5]
  MIC: 32 µg/mL (≈ 67.1 µM)
[6]
  MIC: 64 µg/mL (≈ 134 µM)
[7]
  viability at 24 h, 30 µM: 77.1%
[8]
  MIC: 32 µg/mL (≈ 67.1 µM)
[9]
  MIC: 16 µg/mL (≈ 33.6 µM)
[10]
  MIC: 4 to 8 µg/mL (≈ 8.39 to 16.8 µM)
[11]
  MIC: > 128 µg/mL
[12]
  MIC: > 128 µg/mL
[13]
  MIC: > 128 µg/mL
[14]
  MIC: > 128 µg/mL
[15]
  MIC: 32 µg/mL (≈ 67.1 µM)
